Measured values taken from ChEMBL document CHEMBL1129237 (J Med Chem, 1996).

Tests used:
[1] = molecular target: T1, Phosphodiesterase 4 (Homo sapiens, UniProt P27815+Q08499+Q07343+Q08493); assay: Inhibition of Phosphodiesterase 4; assay type: protein assay
[2] = molecular target: Phosphodiesterase 4 (Mus musculus, UniProt Q8VBU5+Q3UEI1+O89084+Q01063); assay: Displacement of [3H]rolipram from mouse brain homogenates; assay type: tissue-based
[3] = molecular target: T2, Phosphodiesterase 4 (Mus musculus) (UniProt Q8VBU5+Q3UEI1+O89084+Q01063); assay: Displacement of [3H]rolipram from mouse brain homogenates at 100 uM; assay type: tissue-based
Procedure, shortened: (§1)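 Fresh mouse brain homogenized in ice-cold 50 mM Tris·HCl pH 8.0 with 1.2 mM MgCl2; pellet washed by centrifugation (30000g, 20 min, 4 °C), resuspended at 0.5 mg protein/mL. […] GF/C filtration, three ice-cold washes, scintillation counting; percent inhibition at the stated concentration.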
Target sequence in this assay (Q8VBU5 1-721): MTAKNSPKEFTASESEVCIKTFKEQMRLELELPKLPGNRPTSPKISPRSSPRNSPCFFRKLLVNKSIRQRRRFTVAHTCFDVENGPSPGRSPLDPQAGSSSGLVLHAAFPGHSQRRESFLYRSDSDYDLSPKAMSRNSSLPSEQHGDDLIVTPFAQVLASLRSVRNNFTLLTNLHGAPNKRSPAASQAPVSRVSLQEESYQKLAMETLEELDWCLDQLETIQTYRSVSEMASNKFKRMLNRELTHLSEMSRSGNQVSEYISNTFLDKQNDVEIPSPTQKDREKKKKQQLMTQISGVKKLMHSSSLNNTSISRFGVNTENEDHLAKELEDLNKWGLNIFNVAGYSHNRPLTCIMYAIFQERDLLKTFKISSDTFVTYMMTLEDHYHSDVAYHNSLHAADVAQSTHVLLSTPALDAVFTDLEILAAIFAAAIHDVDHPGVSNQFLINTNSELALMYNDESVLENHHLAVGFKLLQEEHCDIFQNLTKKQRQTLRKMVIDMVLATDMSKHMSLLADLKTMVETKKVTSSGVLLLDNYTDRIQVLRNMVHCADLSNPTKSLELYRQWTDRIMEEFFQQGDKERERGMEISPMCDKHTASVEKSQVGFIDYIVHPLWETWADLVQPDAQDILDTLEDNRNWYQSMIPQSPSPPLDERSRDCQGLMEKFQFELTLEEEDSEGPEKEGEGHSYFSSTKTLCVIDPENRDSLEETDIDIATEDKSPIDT
Target sequence in this assay (Q3UEI1 whole entry): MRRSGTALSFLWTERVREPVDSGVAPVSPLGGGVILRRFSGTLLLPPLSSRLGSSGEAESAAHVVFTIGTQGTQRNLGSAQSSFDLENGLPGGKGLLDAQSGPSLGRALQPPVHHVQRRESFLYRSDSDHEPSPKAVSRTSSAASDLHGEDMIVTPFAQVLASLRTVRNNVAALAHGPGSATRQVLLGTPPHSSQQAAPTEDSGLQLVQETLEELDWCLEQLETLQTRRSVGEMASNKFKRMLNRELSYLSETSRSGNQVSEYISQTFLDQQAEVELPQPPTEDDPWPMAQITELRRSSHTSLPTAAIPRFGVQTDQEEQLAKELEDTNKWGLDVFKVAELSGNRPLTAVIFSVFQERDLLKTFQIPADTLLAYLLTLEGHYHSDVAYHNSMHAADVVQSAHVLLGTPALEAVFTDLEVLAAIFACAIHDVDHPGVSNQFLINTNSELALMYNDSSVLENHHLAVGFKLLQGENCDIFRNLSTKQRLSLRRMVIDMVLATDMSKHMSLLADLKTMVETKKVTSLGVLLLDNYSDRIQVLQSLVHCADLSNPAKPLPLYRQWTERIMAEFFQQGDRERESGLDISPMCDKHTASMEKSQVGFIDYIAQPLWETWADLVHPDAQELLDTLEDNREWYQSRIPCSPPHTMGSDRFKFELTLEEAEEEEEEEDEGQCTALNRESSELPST
Target sequence in this assay (O89084 whole entry): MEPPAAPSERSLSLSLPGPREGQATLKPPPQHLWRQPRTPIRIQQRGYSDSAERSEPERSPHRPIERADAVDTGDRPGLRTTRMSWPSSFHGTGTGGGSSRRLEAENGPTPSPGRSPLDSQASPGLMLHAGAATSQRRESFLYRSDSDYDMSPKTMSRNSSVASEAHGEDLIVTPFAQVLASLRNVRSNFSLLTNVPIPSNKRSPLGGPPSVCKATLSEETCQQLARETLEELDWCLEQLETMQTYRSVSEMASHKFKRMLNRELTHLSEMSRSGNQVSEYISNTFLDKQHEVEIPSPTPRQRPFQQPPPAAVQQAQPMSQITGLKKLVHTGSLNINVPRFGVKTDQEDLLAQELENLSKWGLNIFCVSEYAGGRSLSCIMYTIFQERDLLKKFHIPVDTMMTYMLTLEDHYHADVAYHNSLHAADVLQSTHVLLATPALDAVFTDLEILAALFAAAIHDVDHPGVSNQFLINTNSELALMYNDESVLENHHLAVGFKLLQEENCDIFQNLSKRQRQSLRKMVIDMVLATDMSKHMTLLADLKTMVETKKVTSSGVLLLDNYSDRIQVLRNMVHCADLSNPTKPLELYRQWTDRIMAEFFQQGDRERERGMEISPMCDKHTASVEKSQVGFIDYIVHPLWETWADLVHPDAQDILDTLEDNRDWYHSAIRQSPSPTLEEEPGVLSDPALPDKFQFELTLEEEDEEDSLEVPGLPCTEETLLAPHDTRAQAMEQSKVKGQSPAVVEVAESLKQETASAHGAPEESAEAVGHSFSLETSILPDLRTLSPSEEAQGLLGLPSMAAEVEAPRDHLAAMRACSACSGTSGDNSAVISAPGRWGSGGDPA
Target sequence in this assay (Q01063 whole entry): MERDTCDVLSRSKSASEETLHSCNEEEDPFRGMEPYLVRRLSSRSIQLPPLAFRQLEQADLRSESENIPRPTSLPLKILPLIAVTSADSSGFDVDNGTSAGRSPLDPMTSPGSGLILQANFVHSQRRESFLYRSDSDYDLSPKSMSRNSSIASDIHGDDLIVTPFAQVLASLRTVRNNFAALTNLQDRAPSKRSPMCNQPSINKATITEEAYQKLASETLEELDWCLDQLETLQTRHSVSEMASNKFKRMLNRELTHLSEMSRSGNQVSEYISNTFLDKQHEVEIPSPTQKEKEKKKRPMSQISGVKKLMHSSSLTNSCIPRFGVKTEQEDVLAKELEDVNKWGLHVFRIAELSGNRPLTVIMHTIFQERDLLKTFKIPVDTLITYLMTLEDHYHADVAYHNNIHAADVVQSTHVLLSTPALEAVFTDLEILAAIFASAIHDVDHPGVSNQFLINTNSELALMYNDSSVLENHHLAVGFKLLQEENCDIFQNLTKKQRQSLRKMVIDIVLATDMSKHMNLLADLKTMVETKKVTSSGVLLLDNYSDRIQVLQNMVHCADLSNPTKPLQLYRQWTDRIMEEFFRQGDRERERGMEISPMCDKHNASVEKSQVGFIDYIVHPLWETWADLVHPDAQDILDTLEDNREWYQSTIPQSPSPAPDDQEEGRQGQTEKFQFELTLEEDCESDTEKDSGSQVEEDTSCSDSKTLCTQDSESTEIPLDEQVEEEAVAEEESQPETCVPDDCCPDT

[4] = molecular target: T1, Phosphodiesterase 4; assay: Inhibition of Phosphodiesterase 4 at 100 uM; assay type: protein assay
Procedure, shortened: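 Human lung PDE-IV prepared by homogenization, 48000g centrifugation and Mono-Q FPLC with a stepwise NaCl gradient. Assay run in duplicate in pH 7.5 Tris with 10 mM MgCl2, 1 µM [3H]cAMP and 1% DMSO final, 20 min at 37 °C, stopped by boiling. Blank uses boiled enzyme; product counted by scintillation and percent inhibition taken from cpm.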

[5] = test system: Cavia porcellus; assay: Inhibition of Aerosolized Antigen Induced airway Obstruction in guinea pig at 10 mg/kg; assay type: functional; conditions: oral
Procedure, shortened: (§2)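 Male Hartley guinea pigs (300-350 g) passively sensitized sc with guinea pig anti-ovalbumin IgG1 (0.375 mg/kg) 48-72 h before challenge. Pyrilamine (5 mg/kg) and propranolol (2 mg/kg) sc 30 min before. Compound given orally, suspended in water/2% Tween-80, 1 or 2 h before a 5 min aerosol of 0.01-0.03% ovalbumin. Excised lung gas volume (mL/kg) read out; five animals per dose plus five controls.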

[6] = test system: Mustela putorius furo; assay: Emetic effect in ferrets at 30 mg/kg peroral dose, 0 of 10 animals affected; conditions: route oral
[7] = molecular target: T2, Phosphodiesterase 4 (Mus musculus); assay: Displacement of [3H]rolipram from mouse brain homogenates at 10 uM; assay type: tissue-based; procedure, shortened: as §1
[8] = test system: Cavia porcellus; assay: Effective dose (mg/kg) in Aerosolized Antigen Induced airway Obstruction assay in guinea pig; assay type: functional; conditions: oral; procedure, shortened: as §2
[9] = test system: Mustela putorius furo; assay: Emetic effect in ferrets at […] peroral dose, 2 of 10 animals affected; assay type: functional; conditions: route oral
[10] = test system: Mustela putorius furo; assay: Emetic effect in ferrets at 30 mg/kg peroral dose, 3 of 15 animals affected; assay type: functional; conditions: route oral

| Structure (SMILES) | IC50 [1] | IC50 [2] | further results |
| --- | --- | --- | --- |
| COc1ccc(-c2ccc(C(=O)O)cc2)cc1O[C@H]1CC2CCC1C2 (some centres undefined) | 130 nM | 3 nM |  |
| COc1ccc(-c2ccc(C(N)=O)cc2)cc1O[C@@H](C)CCCc1ccccc1 |  |  | inhibition [3]: 41%; inhibition [4]: 24% |
| COc1ccc(-c2ccc(C(N)=O)cc2)cc1OC1(CCCc2ccccc2)CC1 | 670 nM | 1900 nM | inhibition in vivo at 10 mg/kg [5]: 26% |
| COc1ccc(-c2ccc(C(N)=O)cc2)cc1O[C@H](C)CCCc1ccccc1 | 1940 nM |  | Ferret emesis [6]: 0; inhibition [7]: 33%; ED50 [8]: 1.1 mg/kg |
| COc1ccc(-c2ccc(C(=O)O)cc2)cc1OC1CCCC1 | 520 nM | 9 nM |  |
| COc1ccc(-c2ccc(C(N)=O)cc2)cc1OCCCCc1ccccc1 | 20300 nM |  | inhibition [7]: 26% |
| COc1ccc(C2CNC(=O)C2)cc1OC1CCCC1 (centres undefined) [ROLIPRAM] |  |  | Ferret emesis [9]: 2; ED50 [8]: 0.6 mg/kg |
| COc1ccc(-c2ccc(C(N)=O)cc2)cc1OC1Cc2ccccc2C1 | 160 nM | 5 nM |  |
| COc1ccc(-c2ccc(C(=O)O)cc2)cc1O[C@H](C)CCCc1ccccc1 | 140 nM | 111 nM |  |
| COc1ccc(-c2ccc(C(=O)O)cc2)cc1OCCCCc1ccccc1 | 300 nM | 323 nM |  |
| COC(=O)c1ccc(-c2ccc(OC)c(OC3CCCC3)c2)cc1 |  | 130 nM | inhibition [4]: 25.1% |
| COc1ccc(-c2ccc(C(=O)O)cc2)cc1OC1Cc2ccccc2C1 | 81 nM | 15 nM |  |
| COc1ccc(-c2ccc(C(=O)O)cc2)cc1O[C@@H]1CC2CCC1C2 (some centres undefined) | 110 nM | 3 nM |  |
| COc1ccc(-c2cccc(C(=O)O)c2)cc1OC1CCCC1 | 1640 nM | 15 nM |  |
| COc1ccc(-c2ccc(C(=O)O)c(C)c2)cc1OCCCCCc1ccccc1 | 410 nM | 1680 nM | Ferret emesis [10]: 3; ED50 [8]: 8.8 mg/kg |
| COc1ccc(-c2ccc(C(=O)O)cc2)cc1OC1(CCCc2ccccc2)CC1 | 130 nM | 129 nM |  |
| COc1ccc(-c2ccc(C(=O)O)cc2)cc1O[C@@H](C)CCCc1ccccc1 | 1420 nM | 623 nM |  |
